# TMEM16A act = TMEM16A chloride channel activators or potentiators, primary screen, cell-based, HTS. Anoctamin-1 (Mus musculus), Q8BHY3. HEK293 TMEM16A/YFP-H148Q/I152L, iodide quench fluorescence; hits give low values. B-score at 10 µM. 0.3% of 340,000 active. AID 623877, 2012;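 active = fluorescence-ratio B-score plate-corrected deviation score at least 3 library SD below zero, with starting fluorescence score within 5 deviations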;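 also: channel opened by trigger with iodide after compound preincubation; score built on the fluorescence ratio of max minus min over baseline; more negative score means more quench and so TMEM16A activation or potentiation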
# MC4R antag cAMP = MC4R antagonists of cAMP signaling, primary screen, cell-based, TR-FRET, antagonist arm of biased-ligand search; 0.48% of 360,000 active; inhibition, % at 6.5 µM; MC4R-expressing cells, MTII-stimulated cAMP, LANCE TR-FRET; Melanocortin receptor 4 (Homo sapiens), P32245;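 active = inhibition above its plate's cutoff, the mean of tested wells on that plate plus 3 SD, cut at about 29% in these data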
#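 System – human MC4R-expressing U2OS cells · Also added – Melanotan II · Dosing – one concentration, 6.5 µM nominal · Timing – 30-min compound, 1-h challenge, 1-h detection, room temperature · Measured by – Eu-cAMP/anti-cAMP TR-FRET, emission 671 nm · Replicates – singlicate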
# MIN6 prolif = inducers of MIN6 beta-cell proliferation, primary screen, ATP luminescence, uHTS; MIN6 cells proliferation, ATPlite luminescence, 48 h; cells starved in 0.2% serum; 100% = growth in 10% serum; proliferation, % at 10 µM; 0.29% of 330,000 active;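 active = compounds whose signal lies at least 3.5 SD above the mean of all wells on their plate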
# MC4R ag barr = MC4R agonists recruiting beta-arrestin, primary screen, cell-based, luminescence, agonist arm of biased-ligand search. Melanocortin receptor 4 (Homo sapiens), P32245. U2OS MC4R beta-arrestin complementation; percent of melanotan II response, DMSO zero. activation, % at 8.9 µM. 0.98% of 360,000 active. AID 540308, 2011;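 active = activation above a per-plate cutoff, the mean activation of sample wells on that plate plus 3 SD, cut at about 8% in these data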
# TMEM16A inh = TMEM16A chloride channel inhibitors, primary screen, cell-based, HTS; AID 588511, 2011; Anoctamin-1 (Mus musculus), Q8BHY3; normalized B-score (activity score, 25-100; higher = stronger inhibition) at 10 µM; HEK293 TMEM16A/YFP iodide influx fluorescence, ionomycin; 1.2% of 310,000 active;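 active = ratio plate-corrected score three or more library SD toward inhibition, starting fluorescence score within five deviations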;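 also: score derived from kinetic fluorescence span divided by baseline fluorescence per well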
# m5-HT2A agonist = mouse Htr2a agonists via beta-arrestin recruitment, primary screen, cell-based, luminescence | CHO-K1 mHTR2A beta-arrestin complementation; percent of 30 µM serotonin response | activation, % at 7.6 µM | 0.66% of 360,000 active | 5-hydroxytryptamine receptor 2A (Mus musculus), P35363;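 active = activation above a run cutoff, the mean activation of all tested compounds plus 3 SD, cut at about 14% in these data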
# Target sequence (P35363 whole entry, looked up): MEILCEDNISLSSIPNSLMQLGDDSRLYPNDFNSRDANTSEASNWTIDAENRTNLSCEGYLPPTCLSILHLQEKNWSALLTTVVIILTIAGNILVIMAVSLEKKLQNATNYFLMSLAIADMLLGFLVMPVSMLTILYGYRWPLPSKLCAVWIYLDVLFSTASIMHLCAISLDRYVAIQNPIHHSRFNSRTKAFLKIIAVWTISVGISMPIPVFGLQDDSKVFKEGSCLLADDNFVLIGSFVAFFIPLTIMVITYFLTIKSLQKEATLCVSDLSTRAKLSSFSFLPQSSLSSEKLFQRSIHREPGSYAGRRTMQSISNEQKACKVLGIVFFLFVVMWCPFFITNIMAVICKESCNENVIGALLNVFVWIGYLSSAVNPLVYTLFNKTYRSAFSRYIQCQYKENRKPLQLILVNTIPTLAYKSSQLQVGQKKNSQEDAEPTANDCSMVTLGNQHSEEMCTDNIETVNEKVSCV
# A number is an active result; - = inactive; . = no result shown. Shown are actives, neighbours in structure and some others; about 3.4% of the full set was active somewhere.
SMILES,TMEM16A act,MC4R antag cAMP,MIN6 prolif,MC4R ag barr,TMEM16A inh,m5-HT2A agonist
O=C(NC(c1cccnc1)C(F)(F)F)c1cc(COc2ccc3c(c2)CCCC3)on1 (stereo unspecified),-,-,-,-,25,-
O=C(CSc1nnc(Cn2nnc3ccccc32)o1)N(Cc1ccc(F)cc1)c1ccccc1,-,-,-,-,25,-
O=S(=O)(c1ccccc1)N(CC1CO1)c1cc(Cl)ccc1Cl (stereo unspecified),-,-,-,-,-,-
N#C/C(=N/Nc1ccc(OC(F)(F)F)cc1)C(N)=S,-,-,-,-,100,-
O=C(N/N=C/c1cn(-c2cccs2)nc1-c1ccccc1)c1ccccc1O,-,-,-,-,100,-
CSc1nc(Cl)c(Cc2ccc(OC(C)C)cc2)c(N2CCOCC2)n1,-,-,-,-,100,-
Fc1ccc(NC(=S)NC2CCN(Cc3ccccc3)CC2)cc1,-,-,-,-,-,-
CN1OCC(S(=O)(=O)c2ccccc2)C1c1ccccc1 (stereo unspecified),-,-,-,-,-,-
O=C(CCCl)Nc1nc2c(s1)CCc1ccccc1-2,-,-,-,-,-,-
N#C/C(=C/c1ccc([N+](=O)[O-])cc1)C(=O)Nc1ccccc1O,-,-,-,-,-,-
CCc1ccccc1N(CC(=O)NCc1ccco1)C(=O)CCC(=O)Nc1nccs1,-,-,-,-,-,-
C[C@@H]1CN([C@H](C)CO)C(=O)CCCn2cc(nn2)CO[C@H]1CN(C)C(=O)Cc1ccccc1,.,-,.,-,.,-
CCCNC(=O)C1(C)CCCN(C(=O)COc2ccc(Cl)cc2Cl)C1 (stereo unspecified),.,-,.,-,.,-
Nc1c(C(=O)Nc2ccc3c(c2)OCCO3)nnn1Cc1ccc(Br)cc1,-,-,-,8.4,-,-
CCOc1ccc(-n2c(SCC(=O)Nc3ccccc3CC)nc3n[nH]c(C)c3c2=N)cc1,.,.,-,.,-,.
O=C(c1ccc(CSc2nc3ccncc3[nH]2)cc1)N1CCN(c2cccc(Cl)c2)CC1,-,-,-,-,100,-
Cc1cc(Cl)c(S(=O)(=O)N2CCN(c3ccc(F)cc3)CC2)cc1OCC(=O)NC1CCCCC1,-,-,-,-,25,-
CCc1cc2c(Nc3ccc(O)cc3)nc(C)nc2s1,-,-,-,-,-,-
CSCCNC(=O)c1ccc2nc(C3CCCCC3)oc2c1,-,-,-,-,-,-
Cc1ccc(S(=O)(=O)N2CCCC(C(=O)NCCc3ccc(Cl)cc3)C2)cc1 (stereo unspecified),.,-,.,-,.,-
CCCCCc1ccc(OCCOCCn2c[n+](C)c3ccccc32)c(CCCCC)c1,-,-,.,17.4,.,-
Cc1csc(=O)n1CCC(=O)OCC(=O)NCc1ccccc1,.,-,.,-,.,-
Nc1nc(CN2CCOCC2)cs1,-,-,-,-,-,-
Cc1cccc(N2CCN(S(=O)(=O)c3ccc4c(c3)CCN4C(=O)CCC(=O)O)CC2)c1C,-,-,-,-,-,17.7
O=C(/C=C\c1cn(-c2ccccc2)nc1-c1ccc2c(c1)OCCO2)N1CCOCC1,-,-,-,8.5,-,-
COC(=O)N/N=C/c1c[nH]c2ccccc12,-,-,-,-,-,-
CC(CC(=O)Nc1ccc(Cl)c([N+](=O)[O-])c1)c1ccccc1 (stereo unspecified),-,-,-,-,100,-
Cc1nn(CCO)c2nc(-c3cccs3)cc(C(F)(F)F)c12,-,-,-,8.5,-,-
NC1(N)OC(CN2C(=O)c3ccccc3C2=O)CS1 (stereo unspecified),-,-,-,-,100,-
